Assay outcomes deposited in PubChem by several laboratories.
PG9 binder = binds the HIV-1 gp120 antibody PG9. TR-FRET gp120-PG9 antibody binding. inhibition, % at 6.7 µM. 360,000 compounds, 0.43% hits. AID 624416; in the data active means inhibition above about 8.5%
NR1D1 modulator = modulators of human Rev-erb alpha DNA binding | P20393 | AID 1259318 | Rev-erbα–FITC-DNA binding, fluorescence polarization, 90 min | activity, % at 10 µM | 370,000 compounds, 0.79% hits;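 active means activity above about 14%, limit read from the data; passing the limit was not always enough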;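 further: 0% = DMSO wells with 35 nM protein and 100% = DMSO wells with 750 nM protein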
NR2E3 ag-1 = agonists of human NR2E3 nuclear receptor | Q9Y5X4 | CHO-S Gal4-NCOR/VP16-NR2E3 two-hybrid, luciferase | inhibition of corepressor binding, % at 3.98 µM | 360,000 compounds, 0.35% hits | AID 602229;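 active means inhibition above the mean of all tested compounds plus 3 SD, cut at about 70% in these data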;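 further: 0% = DMSO with NR2E3 transfected cells and 100% = cells lacking NR2E3 construct; higher means lower luciferase signal from less NR2E3 corepressor binding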
Target sequence (Q9Y5X4 whole entry, looked up, the tested form may be a part): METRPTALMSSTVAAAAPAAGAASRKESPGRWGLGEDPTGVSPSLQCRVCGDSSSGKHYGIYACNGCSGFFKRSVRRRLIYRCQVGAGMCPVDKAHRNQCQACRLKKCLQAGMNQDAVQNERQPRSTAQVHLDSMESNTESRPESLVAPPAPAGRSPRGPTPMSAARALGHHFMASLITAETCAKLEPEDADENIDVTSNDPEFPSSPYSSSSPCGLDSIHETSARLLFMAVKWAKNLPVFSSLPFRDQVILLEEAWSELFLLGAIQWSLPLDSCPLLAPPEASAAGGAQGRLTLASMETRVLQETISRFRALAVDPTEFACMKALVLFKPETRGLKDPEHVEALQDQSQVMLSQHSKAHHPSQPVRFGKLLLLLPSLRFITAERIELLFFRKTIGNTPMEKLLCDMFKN
NR2E3 ag-2 = activates human photoreceptor nuclear receptor NR2E3; GST-NR2E3/biotin-RetCOR TR-FRET, 1536-well; 320,000 compounds, 0.12% hits; inhibition of corepressor binding, % at 4.78 µM;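 active means percent inhibition above the cutoff of mean plus 3 SD of all tested compounds, set per screening campaign, cut at about 20% in these data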;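 further: 0% = DMSO wells and 100% = biotin wells as full block of FRET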
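System: GST-tagged NR2E3 plus biotinylated RetCOR corepressor; Buffer or medium: pH 7.5 Tris-based buffer; Probe or stimulus: RetCOR corepressor, biotinylated, 7 nM; Doses: compound at 4.8 µM, single dose; Schedule: 5 h incubation at 4 °C; Technique: time-resolved FRET; Evaluation: percent inhibition of TR-FRET ratio; Replication: one well per compound, singlicate testing.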
NR2E3 ag confirm = confirmation of human NR2E3 agonists; shares compounds with NR2E3 ag-1; CHO-S mammalian two-hybrid NR2E3-NCOR, luciferase luminescence; inhibition, % at 3.98 µM; 2,300 compounds, 51% hits; AID 624378;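 active means average inhibition above a cutoff equal to the mean inhibition of all tested compounds plus one SD, cut at about 70% in these data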;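 further: 0% = DMSO in NR2E3 cells and 100% = DMSO in cells lacking NR2E3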
GAL4-VP16 luc = reduces GAL4-VP16 reporter signal in NR2E3 counterscreen; 2,300 compounds, 29% hits; inhibition, % at 3.98 µM; shares compounds with NR2E3 ag-1; CHO-S GAL4-VP16 luciferase reporter, luminescence;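 active means mean inhibition above a cutoff equal to the average over all tested compounds plus one standard deviation, cut at about 70% in these data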;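 further: luciferase from a UAS reporter driven by GAL4-VP16 transactivation; 0% = DMSO with VP16-transfected cells and 100% = DMSO with cells lacking VP16; higher means less reporter light so more repression of VP16 activity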
* marks the source's active call; other numbers are inactive results; nt = not tested or not shown. In the library only some 1.4% were active in any assay of this set; here they are far more common.

SMILES	PG9 binder	NR1D1 modulator	NR2E3 ag-1	NR2E3 ag-2	NR2E3 ag confirm	GAL4-VP16 luc
Cc1ccc(NC(=S)NC2CCSc3ccccc32)cc1C (centres undefined)	-1.9	-2.2	66.0	1.0	-7.7	17.1
COc1ccc(OC)c(-c2csc(NC(=O)Cc3cc(OC)c(OC)c(OC)c3)n2)c1	1.0	6.9	54.1	-1.6	26.0	49.4
COc1cc2c(cc1O)CC[n+]1cc3c(OC)c(OC)ccc3cc1-2	-10.6	0.8	-0.8	-6.3	nt	nt
NC(=O)c1c(-c2ccc(Cl)cc2Cl)csc1NC(=O)Cc1ccccc1	-2.6	1.9	56.0	-2.7	64.2	61.5
OCCCCCNc1ncnc2ccccc12	-1.4	-0.8	79.3*	1.3	68.0	61.5
O=S(=O)(c1ccccc1C(F)(F)F)N1CCN(c2ncnc3sccc23)CC1	-0.4	-5.2	59.7	nt	67.1	51.0
Cc1ccc(S(=O)(=O)N(C(=O)c2ccncc2)c2ccc3oc4c(c3c2)CCCC4)cc1[N+](=O)[O-]	-1.3	9.5	-21.8	-0.3	nt	nt
Nc1cccc(-c2cc3ccccc3oc2=O)c1	-1.3	-1.4	-25.0	3.8	nt	nt
O=C(NCc1ccc(C(F)(F)F)cc1)C1CC(c2ccc(C(F)(F)F)cc2)=NO1 (centres undefined)	-0.5	-2.0	80.9*	2.0	80.9*	60.4
O=C(c1ccc(CSc2nc3ccncc3[nH]2)cc1)N1CCN(c2cccc(Cl)c2)CC1	0.3	-0.6	87.9*	2.1	97.5*	69.3
Cc1ccc2nc(C(F)(F)F)c(C#N)c(N)c2c1	0.8	6.2	75.1*	5.7	59.0	26.3
COC(=O)c1c(C)oc2ccc(N(C(=O)c3ccncc3)S(=O)(=O)c3ccc(C)cc3)cc12	nt	nt	84.8*	-1.3	94.7*	83.3*
COc1cc(C2C(C(C)=O)=C(O)C(=O)N2CCN(C)C)ccc1O (centres undefined)	-1.2	-3.3	-14.3	-1.2	nt	nt
CC(=O)c1c(C)[nH]c(C(=O)OCCCCN2C(=O)c3ccccc3C2=O)c1C	-0.4	-6.2	88.8*	-0.1	96.2*	88.5*
CC1Cc2cc(S(=O)(=O)N3CCC(C(=O)N4CCN(c5ccccc5F)CC4)CC3)ccc2N1C(=O)C1CC1 (centres undefined)	-1.3	5.2	73.9*	0.4	46.2	45.5
Cc1ccccc1-c1nnn(Cc2cccc(S(=O)(=O)N3CCOCC3)c2)n1	0.5	1.4	64.1	-1.4	13.3	30.6
COC(=O)c1c(-c2ccc(C)cc2)csc1NC(=O)Cc1ccc(OC)c(OC)c1	-0.5	10.0	57.3	nt	22.2	32.0
CCCc1cc(=O)oc2cc(OCC(=O)NCCc3c[nH]c4ccc(OC)cc34)ccc12	-1.6	5.1	-26.2	-3.1	nt	nt
C=CCn1c(SCC(=O)Nc2sccc2C(N)=O)nc2ccc(Cl)cc2c1=O	-2.0	2.7	69.5	-1.4	35.3	50.2
Cc1ccccc1NC(=O)C(=O)NCCCN1CCOCC1	0.5	4.1	6.9	6.5	nt	nt
Cc1onc(-c2ccccc2)c1C(=O)N/N=C/c1ccc(O)c([N+](=O)[O-])c1	-0.6	-0.7	-14.4	nt	nt	nt
COc1ccc(/C=C/c2cc(O)cc(OC3OC(CO)C(O)C(O)C3O)c2)cc1 (centres undefined)	-1.1	0.2	-105.2	nt	nt	nt
CC(=O)Nc1ccc(CNc2nc(NC(C)C)nc3cc(-c4ccccc4)sc23)cc1	-0.8	-1.5	-55.2	nt	nt	nt
C[C@@H]1CN([C@@H](C)CO)C(=O)Cc2cc(NC(=O)Nc3ccc4c(c3)OCO4)ccc2O[C@@H]1CN(C)C(=O)NC1CCCCC1	-0.5	2.8	1.5	nt	nt	nt
Cc1cccc(CNC(=O)CC2C(=O)NCCN2C2CCCC2)c1 (centres undefined)	-2.1	-4.3	0.8	-1.2	nt	nt
O=S(=O)(Nc1nc(-c2ccccc2)cs1)c1cc(Cl)ccc1Cl	-2.2	-5.1	57.3	3.3	57.0	41.6
COc1cccc(NC(=O)CN(C)C(=O)CN2C(=O)c3ccc([N+](=O)[O-])cc3C2=O)c1	0.0	3.9	-28.1	3.2	nt	nt
COCCNc1nc(NCc2ccccc2OC)c2sccc2n1	-0.7	3.4	14.6	nt	nt	nt
COc1ccccc1CNc1nc(NCc2ccccc2SC)c2sccc2n1	0.3	1.0	80.1*	nt	85.2*	69.7
CCOC(=O)Cc1nnc2c(Nc3ccccc3F)nc3nonc3n12	-1.4	1.4	71.2*	0.5	74.0*	44.3
